From ChEMBL document CHEMBL1154183, “Structure-based optimization of potent and selective inhibitors of the tyrosine kinase erythropoietin producing human hepatocellular carcinoma receptor B4 (EphB4)” (J Med Chem, 2009)

Target: T1, Ephrin type-B receptor 4 (Homo sapiens) (UniProt P54760)
T1 sequence (whole entry): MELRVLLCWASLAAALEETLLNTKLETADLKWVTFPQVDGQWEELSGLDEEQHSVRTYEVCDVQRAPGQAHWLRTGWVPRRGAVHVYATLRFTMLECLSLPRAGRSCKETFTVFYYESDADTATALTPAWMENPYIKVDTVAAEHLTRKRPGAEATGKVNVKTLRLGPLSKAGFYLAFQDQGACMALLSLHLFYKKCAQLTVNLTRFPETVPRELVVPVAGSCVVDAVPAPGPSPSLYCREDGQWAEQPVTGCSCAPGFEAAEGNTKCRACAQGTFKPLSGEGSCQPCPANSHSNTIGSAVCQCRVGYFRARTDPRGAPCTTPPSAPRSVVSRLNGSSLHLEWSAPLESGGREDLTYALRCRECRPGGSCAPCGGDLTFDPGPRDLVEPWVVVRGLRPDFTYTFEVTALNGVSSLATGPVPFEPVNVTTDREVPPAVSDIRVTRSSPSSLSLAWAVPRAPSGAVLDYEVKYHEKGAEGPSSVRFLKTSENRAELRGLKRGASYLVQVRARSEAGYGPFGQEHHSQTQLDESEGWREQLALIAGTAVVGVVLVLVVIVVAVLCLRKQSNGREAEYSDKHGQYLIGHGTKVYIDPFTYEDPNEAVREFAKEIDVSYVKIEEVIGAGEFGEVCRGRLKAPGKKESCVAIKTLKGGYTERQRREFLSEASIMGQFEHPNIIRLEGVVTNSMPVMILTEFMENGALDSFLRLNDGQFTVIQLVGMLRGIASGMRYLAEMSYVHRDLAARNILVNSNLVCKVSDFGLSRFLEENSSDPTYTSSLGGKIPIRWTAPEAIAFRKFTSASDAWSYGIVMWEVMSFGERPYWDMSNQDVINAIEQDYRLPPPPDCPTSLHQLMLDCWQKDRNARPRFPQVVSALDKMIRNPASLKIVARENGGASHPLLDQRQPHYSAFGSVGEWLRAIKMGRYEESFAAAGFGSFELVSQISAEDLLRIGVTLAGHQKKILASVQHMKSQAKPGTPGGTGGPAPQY
Test: Inhibition of EphB4 assessed as blockade of synthetic substrate phosphorylation at 10 uM by FRET assay
Parameters: scale not given: the % may be the effect or the level left
In short: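 Z'-LYTE FRET kinase assay with Tyr 1 peptide substrate. Final EphB4 25 ng/μL, ATP 125 μM (near Km), 30 °C for 2 h. Excitation 400 nm, emission at 445 and 520 nm, read as fluorescence progress curves. Inhibition of substrate phosphorylation was measured.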

| Structure (SMILES) | Activity [%] |
| --- | --- |
| CCCCn1c(-c2cccc(C)c2)cn2c3c(=O)[nH]c(=O)n(C)c3nc12 | 37 |
| COc1ccccc1-n1c(-c2cccc3c2OCO3)cn2c3c(=O)[nH]c(=O)n(C)c3nc12 | 30 |
| Cn1c(=O)[nH]c(=O)c2c1nc1n(CCCCO)c(-c3ccc4c(c3)OCO4)cn21 | 42 |
| CCCCn1c(-c2ccc(C)cc2)cn2c3c(=O)[nH]c(=O)n(C)c3nc12 | 38 |
| CCCCn1c(-c2cccc(OC)c2)cn2c3c(=O)[nH]c(=O)n(C)c3nc12 | 36 |
| COc1ccccc1-n1c(-c2ccccc2O)cn2c3c(=O)[nH]c(=O)n(C)c3nc12 | 64 |
| COc1ccccc1-n1c(-c2ccc(O)cc2)cn2c3c(=O)[nH]c(=O)n(C)c3nc12 | 59 |

Target: T2, Ephrin type-B receptor 4 (Homo sapiens, UniProt P54760)
T2 sequence (P54760 whole entry): T1 sequence (whole entry)
Test: Inhibition of EphB4 assessed as blockade of synthetic substrate phosphorylation by FRET assay

| Structure (SMILES) | IC50 [nM] |
| --- | --- |
| CCCCn1c(-c2ccc(O)cc2)cn2c3c(=O)[nH]c(=O)n(C)c3nc12 | 558 |
| COc1ccccc1-n1c(-c2ccc(F)cc2)cn2c3c(=O)[nH]c(=O)n(Cc4ccccc4)c3nc12 | > 10000 |
| COc1ccccc1-n1c(-c2cccc(O)c2C)cn2c3c(=O)[nH]c(=O)n(C)c3nc12 | 1200 |
| CCCCn1c(-c2ccccc2O)cn2c3c(=O)[nH]c(=O)n(C)c3nc12 | 1600 |
| COc1ccccc1-n1c(-c2cccc(O)c2)cn2c3c(=O)[nH]c(=O)n(C)c3nc12 | 368 |
| CCCCn1c(-c2cccc(O)c2)cn2c3c(=O)[nH]c(=O)n(C)c3nc12 | 691 |
| COc1ccccc1-n1c(-c2ccc(C(=O)O)cc2)cn2c3c(=O)[nH]c(=O)n(C)c3nc12 | > 20000 |
| COc1ccccc1-n1c(-c2ccc(F)cc2)cn2c3c(=O)[nH]c(=O)[nH]c3nc12 | 5400 |
| COc1ccccc1-n1c(-c2ccc3c(c2)OCO3)cn2c3c(=O)[nH]c(=O)n(C)c3nc12 | > 20000 |
| COc1ccccc1-n1c(-c2ccc(O)cc2C)cn2c3c(=O)[nH]c(=O)n(C)c3nc12 | 236 |
| CCCCn1c(-c2ccc(OC)cc2)cn2c3c(=O)[nH]c(=O)n(C)c3nc12 | > 10000 |
| CCCCn1c(-c2ccccc2OC)cn2c3c(=O)[nH]c(=O)n(C)c3nc12 | > 10000 |
| COc1ccccc1-n1c(-c2ccc([N+](=O)[O-])cc2)cn2c3c(=O)[nH]c(=O)n(C)c3nc12 | > 20000 |
| COc1ccccc1-n1c(-c2cccc(C)c2)cn2c3c(=O)[nH]c(=O)n(C)c3nc12 | > 10000 |
| COc1ccccc1-n1c(-c2ccccc2)cn2c3c(=O)[nH]c(=O)n(Cc4ccccc4)c3nc12 | > 10000 |
| COc1ccccc1-n1c(-c2ccc(C#N)cc2)cn2c3c(=O)[nH]c(=O)n(C)c3nc12 | > 20000 |

Target: T2, Ephrin type-B receptor 4
Test: Inhibition of EphB4 by [gamma33-P]ATP based assay

| Structure (SMILES) | IC50 [nM] |
| --- | --- |
| COc1ccccc1-n1c(-c2cccc(O)c2)cn2c3c(=O)[nH]c(=O)n(C)c3nc12 | 213 |
| Cn1c(=O)[nH]c(=O)c2c1nc1n(CCCCO)c(-c3ccccc3)cn21 | 5680 |
